The test system of test [1] is Huntingtin (Homo sapiens), P42858 [UNDEFINED MUTATION]. Description: Inhibition of TEV protease-induced 6His-GST tagged huntingtin polyQ 103 mutant (unknown origin) aggregation assessed as reduction in individual fibrils at 10 uM measured immediately by AFM imaging analysis. The method in brief:
(§1)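 AFM imaging of Htt aggregates after TEV cleavage. Fibrils were allowed to grow for 2 h, then peptide or nothing (control) was added, defining t = 0 h. Images were taken over 0–24 h and scored for spherical oligomers, individual fibrils, branching and aggregate clusters.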

For test [2] the test system is unchanged. Description: Inhibition of TEV protease-induced 6His-GST tagged wildtype huntingtin polyQ 25 (unknown origin) aggregation assessed as decrease in fibril length at 10 uM incubated for 24 hrs by AFM imaging analysis relative to control. Further details: scale not given: the % may be the effect or the level left. The method in brief: (§2)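 AFM imaging of Htt fibrils grown for 2 h after TEV cleavage in TEV cleavage buffer (pH 8.0). Peptide was then added, defining t = 0 h. Fibril length was measured at 0, 4, 8 and 24 h and reported as the mean length of 100 fibrils with standard deviation at each time point.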

The test system is the same in test [3]. As to the kind of experiment: Inhibition of TEV protease-induced 6His-GST tagged huntingtin polyQ 46 mutant (unknown origin) aggregation assessed as decrease in fibril length at 10 uM incubated for 24 hrs by AFM imaging analysis relative to control. Details: scale not given: the % may be the effect or the level left. The method in brief: as §2
For test [4] the test system is unchanged. As to the kind of experiment: Inhibition of TEV protease-induced 6His-GST tagged huntingtin polyQ 103 mutant (unknown origin) aggregation assessed as decrease in fibril clustering at 10 uM measured after 24 hrs by AFM imaging analysis. The method in brief: as §1
The test system is the same in test [5]. Description: Inhibition of TEV protease-induced 6His-GST tagged wildtype huntingtin polyQ 25 (unknown origin) aggregation assessed as reduction of spherical oligomers at 10 uM measured immediately by AFM imaging analysis.
Test [6] has the same test system. As to the kind of experiment: Inhibition of TEV protease-induced 6His-GST tagged huntingtin polyQ 103 mutant (unknown origin) aggregation assessed as isolated fibrils at 10 uM measured after 4 to 8 hrs by AFM imaging analysis. The settings on record: time 4-8 hrs.
For test [7] the test system is unchanged. Description: Inhibition of TEV protease-induced 6His-GST tagged wildtype huntingtin polyQ 25 (unknown origin) aggregation expressed in Escherichia coli BL21(DE3) assessed as relative fluorescence unit at 1:1 molar ratio incubated for 16 hrs by ThT fluorescence based spectrophotometer analysis (reference value: 666 a.u.). The method in brief: (§3)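 Aggregation started by TEV protease addition, with ThT readings beginning right after cleavage. Peptide added equimolar (1:1) to each Htt protein. Fluorescence was followed at 37 °C for at least 16 h, with excitation at 438 nm and emission at 495 nm. The end-point value at 16 h is averaged over triplicates.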

The test system is the same in test [8]. As to the kind of experiment: Inhibition of TEV protease-induced 6His-GST tagged huntingtin polyQ 46 mutant (unknown origin) aggregation expressed in Escherichia coli BL21(DE3) assessed as relative fluorescence unit at 1:1 molar ratio incubated for 16 hrs by ThT fluorescence based spectrophotometer analysis (reference value: 692 a.u.). The method in brief: as §3

Test [9] shares this test system. As to the kind of experiment: Inhibition of TEV protease-induced 6His-GST tagged huntingtin polyQ 103 mutant (unknown origin) aggregation assessed as decrease in fibril length at 10 uM incubated for 24 hrs by AFM imaging analysis relative to control. Details: scale not given: the % may be the effect or the level left. The essentials:
as §2

The test system is the same in test [10]. Description: Inhibition of TEV protease-induced 6His-GST tagged huntingtin polyQ 46 mutant (unknown origin) aggregation assessed as decrease in fibril length at 10 uM measured after 2 to 12 hrs by AFM imaging analysis. The settings on record: time 2-12 hrs.
Test [11] shares this test system. As to the kind of experiment: Inhibition of TEV protease-induced 6His-GST tagged huntingtin polyQ 103 mutant (unknown origin) aggregation assessed as decrease in fibril branching at 10 uM measured after 4 to 24 hrs by AFM imaging analysis. The settings on record: time 4-24 hrs. The essentials: as §1
For test [12] the test system is unchanged. Description: Inhibition of TEV protease-induced 6His-GST tagged huntingtin polyQ 103 mutant (unknown origin) aggregation assessed as decrease in individual fibers at 10 uM measured after 2 to 24 hrs by AFM imaging analysis. The settings on record: time 2-24 hrs. The essentials: as §1
Test [13] shares this test system. Description: Inhibition of TEV protease-induced 6His-GST tagged huntingtin polyQ 103 mutant (unknown origin) aggregation expressed in Escherichia coli BL21(DE3) assessed as relative fluorescence unit at 1:1 molar ratio incubated for 16 hrs by ThT fluorescence based spectrophotometer analysis (reference value: 1235 a.u.). The method in brief:
as §3

The test system is the same in test [14]. As to the kind of experiment: Inhibition of TEV protease-induced 6His-GST tagged huntingtin polyQ 46 mutant (unknown origin) aggregation assessed as reduction of spherical oligomers at 10 uM measured immediately by AFM imaging analysis. The essentials:
as §1

Test [15] shares this test system. As to the kind of experiment: Inhibition of TEV protease-induced 6His-GST tagged huntingtin polyQ 103 mutant (unknown origin) aggregation assessed as decrease in fibril length at 10 uM measured after 2 to 12 hrs by AFM imaging analysis. The settings on record: time 2-12 hrs.
The test system is the same in test [16]. Description: Inhibition of TEV protease-induced 6His-GST tagged wildtype huntingtin polyQ 25 (unknown origin) aggregation assessed as decrease in individual fibers at 10 uM measured after 2 to 24 hrs by AFM imaging analysis. The settings on record: time 2-24 hrs. The essentials:
as §1

The test system is the same in test [17]. As to the kind of experiment: Inhibition of TEV protease-induced 6His-GST tagged huntingtin polyQ 103 mutant (unknown origin) aggregation assessed as reduction of spherical oligomers at 10 uM measured immediately by AFM imaging analysis. The essentials:
as §1

For test [18] the test system is unchanged. As to the kind of experiment: Inhibition of TEV protease-induced 6His-GST tagged huntingtin polyQ 46 mutant (unknown origin) aggregation assessed as decrease in individual fibers at 10 uM measured after 2 to 24 hrs by AFM imaging analysis. The settings on record: time 2-24 hrs. The method in brief:
as §1

Calls of active or inactive are those of the source. No cut-off for these calls is given here.

Huntingtin (Homo sapiens), P42858 [UNDEFINED MUTATION], sequence (P42858 whole entry, looked up, change not shown): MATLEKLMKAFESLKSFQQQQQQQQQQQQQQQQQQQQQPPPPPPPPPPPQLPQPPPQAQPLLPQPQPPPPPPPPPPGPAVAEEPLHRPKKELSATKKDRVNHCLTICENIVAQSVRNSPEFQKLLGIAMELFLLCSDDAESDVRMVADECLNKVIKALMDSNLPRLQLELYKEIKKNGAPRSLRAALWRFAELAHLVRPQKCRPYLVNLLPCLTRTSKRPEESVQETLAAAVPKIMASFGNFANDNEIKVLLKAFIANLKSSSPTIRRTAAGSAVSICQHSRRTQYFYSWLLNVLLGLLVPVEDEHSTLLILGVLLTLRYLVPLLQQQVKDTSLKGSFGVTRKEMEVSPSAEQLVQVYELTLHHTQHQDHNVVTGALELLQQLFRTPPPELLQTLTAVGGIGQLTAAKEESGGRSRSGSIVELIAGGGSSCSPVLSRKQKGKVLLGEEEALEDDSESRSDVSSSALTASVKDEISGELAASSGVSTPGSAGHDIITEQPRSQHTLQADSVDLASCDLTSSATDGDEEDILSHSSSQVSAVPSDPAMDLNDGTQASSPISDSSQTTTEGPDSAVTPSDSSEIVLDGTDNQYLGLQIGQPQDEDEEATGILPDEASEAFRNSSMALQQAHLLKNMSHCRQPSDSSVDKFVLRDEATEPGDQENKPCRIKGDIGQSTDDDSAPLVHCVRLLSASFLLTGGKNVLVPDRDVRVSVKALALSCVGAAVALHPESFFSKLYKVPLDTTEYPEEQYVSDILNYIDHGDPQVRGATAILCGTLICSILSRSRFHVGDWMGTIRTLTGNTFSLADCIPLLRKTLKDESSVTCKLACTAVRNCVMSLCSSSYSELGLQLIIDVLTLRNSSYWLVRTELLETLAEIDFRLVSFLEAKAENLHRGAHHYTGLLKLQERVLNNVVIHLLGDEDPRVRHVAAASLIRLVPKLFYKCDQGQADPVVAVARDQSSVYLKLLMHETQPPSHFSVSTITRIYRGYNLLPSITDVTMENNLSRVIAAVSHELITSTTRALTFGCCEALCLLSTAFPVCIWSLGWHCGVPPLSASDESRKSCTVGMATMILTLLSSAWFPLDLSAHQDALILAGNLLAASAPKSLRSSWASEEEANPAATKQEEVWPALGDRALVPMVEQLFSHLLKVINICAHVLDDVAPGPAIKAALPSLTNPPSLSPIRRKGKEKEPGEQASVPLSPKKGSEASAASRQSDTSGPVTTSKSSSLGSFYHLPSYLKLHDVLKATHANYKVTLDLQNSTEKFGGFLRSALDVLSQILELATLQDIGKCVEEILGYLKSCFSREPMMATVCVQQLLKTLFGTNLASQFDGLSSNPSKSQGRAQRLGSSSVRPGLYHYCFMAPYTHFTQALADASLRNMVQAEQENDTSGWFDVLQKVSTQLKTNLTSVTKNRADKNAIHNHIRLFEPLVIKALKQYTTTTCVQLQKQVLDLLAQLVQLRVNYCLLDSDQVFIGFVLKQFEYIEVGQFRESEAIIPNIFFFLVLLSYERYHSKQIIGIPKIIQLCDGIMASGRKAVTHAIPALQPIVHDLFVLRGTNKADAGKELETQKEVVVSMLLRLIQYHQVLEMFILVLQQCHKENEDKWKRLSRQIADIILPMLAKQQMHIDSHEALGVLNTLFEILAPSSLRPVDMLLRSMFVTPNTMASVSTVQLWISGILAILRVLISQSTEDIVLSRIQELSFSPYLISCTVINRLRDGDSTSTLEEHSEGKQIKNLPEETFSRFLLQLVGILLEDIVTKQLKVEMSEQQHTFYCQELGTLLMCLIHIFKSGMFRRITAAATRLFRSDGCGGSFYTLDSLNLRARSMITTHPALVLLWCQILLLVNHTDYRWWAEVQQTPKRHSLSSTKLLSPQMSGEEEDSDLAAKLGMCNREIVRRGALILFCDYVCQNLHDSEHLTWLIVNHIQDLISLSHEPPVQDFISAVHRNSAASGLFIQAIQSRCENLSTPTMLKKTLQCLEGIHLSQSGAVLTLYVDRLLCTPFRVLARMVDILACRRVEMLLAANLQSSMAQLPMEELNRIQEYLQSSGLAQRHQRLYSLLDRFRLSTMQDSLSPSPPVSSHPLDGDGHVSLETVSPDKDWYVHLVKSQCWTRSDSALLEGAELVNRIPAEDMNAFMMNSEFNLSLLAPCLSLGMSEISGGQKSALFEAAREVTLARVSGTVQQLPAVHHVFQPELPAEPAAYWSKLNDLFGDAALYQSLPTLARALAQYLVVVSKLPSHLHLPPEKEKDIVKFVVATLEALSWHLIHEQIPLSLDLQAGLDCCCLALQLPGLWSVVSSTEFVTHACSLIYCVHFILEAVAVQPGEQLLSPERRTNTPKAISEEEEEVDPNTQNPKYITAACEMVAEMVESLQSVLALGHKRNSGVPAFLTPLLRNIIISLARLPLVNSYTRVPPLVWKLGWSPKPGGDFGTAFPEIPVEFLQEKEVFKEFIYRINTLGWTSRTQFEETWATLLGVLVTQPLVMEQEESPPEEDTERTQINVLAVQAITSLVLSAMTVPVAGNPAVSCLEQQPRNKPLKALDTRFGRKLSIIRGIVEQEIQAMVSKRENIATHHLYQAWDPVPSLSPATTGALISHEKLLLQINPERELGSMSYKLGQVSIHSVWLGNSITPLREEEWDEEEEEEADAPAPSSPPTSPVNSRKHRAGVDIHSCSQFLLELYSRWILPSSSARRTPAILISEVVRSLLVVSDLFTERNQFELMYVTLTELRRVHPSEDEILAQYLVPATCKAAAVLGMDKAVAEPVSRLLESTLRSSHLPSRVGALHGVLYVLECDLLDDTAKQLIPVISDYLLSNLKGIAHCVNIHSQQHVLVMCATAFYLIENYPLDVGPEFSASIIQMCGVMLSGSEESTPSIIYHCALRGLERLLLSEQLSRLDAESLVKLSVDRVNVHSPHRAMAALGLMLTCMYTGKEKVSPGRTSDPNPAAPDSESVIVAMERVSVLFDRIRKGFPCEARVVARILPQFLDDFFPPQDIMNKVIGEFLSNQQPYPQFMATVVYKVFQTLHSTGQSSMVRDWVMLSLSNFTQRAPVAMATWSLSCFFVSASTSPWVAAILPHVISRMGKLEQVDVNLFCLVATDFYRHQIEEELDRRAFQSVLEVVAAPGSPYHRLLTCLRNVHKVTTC

`CSCC[C@H](NC(=O)[C@H](CO)NC(=O)[C@H](Cc1c[nH]cn1)NC(=O)[C@H](CC(C)C)NC(=O)CNC(=O)[C@@H](N)Cc1c[nH]cn1)C(=O)N[C@@H](Cc1c[nH]cn1)C(=O)N[C@@H](CC(N)=O)C(=O)N[C@@H](CCCCN)C(=O)N[C@@H](CC(C)C)C(=O)N[C@@H](CC(C)C)C(=O)N[C@@H](CCC(N)=O)C(=O)N[C@H](C(=O)O)[C@@H](C)O`: the inhibition entry in test [1], in test [5], in test [14] and in [17] was “inactive” each time. The Activity in [2] is 38.3%; in test [3], 17.6%; in [9], 22.7%. For the same compound, the inhibition entry in test [4], in [6], in [10], in test [11], in test [12] and in test [15] was “Active” in each case. Also, the inhibition entry in test [16] and in test [18] was “Active” each time. In addition, the RFU in test [7] amounted to 459 a.u; in test [8] it was 500 a.u; in [13], 433 a.u.
As to `CSCC[C@H](NC(=O)[C@@H](N)Cc1c[nH]c2ccccc12)C(=O)N[C@@H](Cc1ccccc1)C(=O)N1CCC[C@H]1C(=O)N[C@@H](CO)C(=O)N[C@@H](CC(C)C)C(=O)N[C@@H](CCCCN)C(=O)N[C@@H](CC(C)C)C(=O)N[C@@H](CC(C)C)C(=O)N[C@@H](CC(=O)O)C(=O)N[C@@H](Cc1ccc(O)cc1)C(=O)N[C@@H](Cc1c[nH]cn1)C(=O)O`, the inhibition entry in test [1], in test [5], in test [14] and in test [17] was “inactive” in each case. The Activity was determined as 25.6% in test [2], 17.3% in [3] and 28% in test [9]. The inhibition entry in [4], in test [6], in test [10], in [11], in [12] and in test [15] was “Active” throughout. In addition, the inhibition result in [16] and in [18] was “Active” each time. The results for the RFU in test [7], in test [8] and in test [13] were 552 a.u, 634 a.u and 431 a.u, respectively.
In the case of `CC(C)C[C@H](NC(=O)CNC(=O)[C@H](CC(C)C)NC(=O)[C@H](CO)NC(=O)[C@H](CC(N)=O)NC(=O)[C@H](C)NC(=O)CNC(=O)[C@H](Cc1c[nH]cn1)NC(=O)[C@@H](N)Cc1c[nH]cn1)C(=O)N[C@H](C(=O)N[C@@H](CCC(N)=O)C(=O)N[C@@H](CO)C(=O)O)C(C)C`, the inhibition result in [1], in test [5], in test [14] and in test [17] was “inactive” in each case. In addition, the Activity in test [2] was found to be 42.9%; in test [3], 24.9%; in [9], 36.7%. Besides, the inhibition result in [4], in test [6], in test [10], in test [11], in test [12] and in test [15] was “Active” in each case. Also, the inhibition entry in test [16] and in [18] was “Active” throughout. The RFU in [7] was found to be 424 a.u; in test [8], 357 a.u; in test [13] it was 564 a.u.

The record behind these values is ChEMBL document CHEMBL5390313, “Highly Potent Peptide Therapeutics To Prevent Protein Aggregation in Huntington's Disease” (ACS Med Chem Lett, 2023).
